Measurements as given in ChEMBL document CHEMBL1125632, “Synthesis and copper-dependent antimycoplasmal activity of amides and amidines derived from 2-amino-1,10-phenanthroline” (1991).
Converted amounts (≈) assume the structure as drawn.

How the values were obtained:
[1] = system: Mycoplasmoides gallisepticum; test: Minimum inhibitory concentration measured against Mycoplasma gallisepticum K514 in the absence of extra copper; assay type: functional
Method in brief: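 M. gallisepticum K514 grown in modified Adler medium (peptone, yeast extract, glucose, heat-inactivated horse serum, benzylpenicillin, phenol red, pH 8.0). No added copper. Compounds dissolved in DMSO (final 1.25%) and tested as serial 2-fold dilutions in duplicate, 3 nM to 100 μM. Tubes with 3 mL medium received 1 mL fresh culture and were held 24 h at 37 °C. MIC is the lowest concentration giving no indicator colour change.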

[2] = system: Mycoplasmoides gallisepticum; test: Minimum inhibitory concentration measured against Mycoplasma gallisepticum K514 in the presence of extra copper; assay type: functional
Method in brief: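 M. gallisepticum K514 grown in modified Adler medium (peptone, yeast extract, glucose, horse serum, benzylpenicillin, phenol red, pH 8.0) with CuSO4 at 40 μM final. Compounds in DMSO (1.25% final), serial 2-fold dilutions in duplicate over 3 nM–100 μM. 3 mL medium plus 1 mL fresh culture, incubated 24 h at 37 °C. MIC is the lowest concentration with no phenol-red colour change.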

| Compound | MIC [1] [µM] | MIC [2] [µM] |
| --- | --- | --- |
| CUPRIC SULFATE | 700 |  |
| O=C(Nc1ccc2ccc3cccnc3c2n1)c1ccc(Cl)cc1 | > 100 | 0.023 |
| Nc1ccc2ccc3cccnc3c2n1 | > 100 | 3.1 |
| O=C(Nc1ccc2ccc3cccnc3c2n1)c1ccccc1 | > 100 | 0.023 |
| N=C(Nc1ccc2ccc3cccnc3c2n1)c1ccc(Cl)c(Cl)c1 | > 100 | 0.2 |
| CCCCc1ccc2ccc3ccc(NC(=O)c4ccc(Cl)cc4)nc3c2n1 | > 100 | 0.75 |
| Nc1ccc2ccc3ccc(N)nc3c2n1 | > 100 | 0.8 |
| N=C(Nc1ccc2ccc3cccnc3c2n1)c1ccc(Cl)cc1 | > 100 | 0.2 |
| COc1ccc(C(=O)Nc2ccc3ccc4cccnc4c3n2)cc1 | > 100 | 0.046 |
| CCCCCCCCCC(=O)Nc1ccc2ccc3cccnc3c2n1 | > 100 | 0.37 |
| Cc1ccc(C(=O)Nc2ccc3ccc4cccnc4c3n2)cc1 | > 100 | 0.023 |

Further lines, results first:

| MIC [1] [µM] | MIC [2] [µM] | Compound |
| --- | --- | --- |
| > 100 | 0.05 | O=C(Nc1ccc2ccc3ccc(NC(=O)c4ccccc4)nc3c2n1)c1ccccc1 |
| > 100 | 0.2 | N=C(Nc1ccc2ccc3cccnc3c2n1)c1ccccc1 |
| > 100 | 0.37 | CCCCc1ccc2ccc3ccc(NC(=O)c4ccc(C)cc4)nc3c2n1 |
| > 100 | 0.095 | O=C(Nc1ccc2ccc3cccnc3c2n1)c1ccc(Cl)c(Cl)c1 |
| > 100 | 0.23 | CCCCC(CC)C(=O)Nc1ccc2ccc3cccnc3c2n1 (configuration not stated) |
| > 100 | 0.2 | CCCCc1ccc2ccc3ccc(NC(=O)c4ccccc4)nc3c2n1 |
| > 100 | 1.5 | CCCCc1ccc2ccc3ccc(NC(=O)c4ccc(Cl)c(Cl)c4)nc3c2n1 |
| 0.1 (≈ 0.0916 µg/mL) | 0.1 | CC[C@H]1OC(=O)C[C@@H](O)[C@H](C)[C@@H](O[C@@H]2O[C@H](C)[C@@H](O[C@H]3C[C@@](C)(O)[C@@H](O)[C@H](C)O3)[C@H](N(C)C)[C@H]2O)[C@@H](CC=O)C[C@@H](C)C(=O)/C=C/C(C)=C/[C@@H]1CO[C@@H]1O[C@H](C)[C@@H](O)[C@@H](OC)[C@H]1OC [TYLOSIN] |
